The subject of data set [1] is C4-2 cells. The data set can be described thus: Oxygen consumption rate. It counts as cell-based, Human. Particulars: 1 μM. The gist of the method:
(§1)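 Mycoplasma-tested cells, 20,000 per poly-L-lysine-coated well, 16 h at 37 °C, 5% CO2. Moved to carbonate-free RPMI assay buffer (4.5 g L-1 glucose, pyruvate, pH 7.4) for 60 min CO2-free. […] Rotenone-insensitive rate subtracted; traces set to 100% pre-addition. n = 6 treated, 16 control; mean ± S.E.M.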

Data set [2] deals with C4-2B cells. The data set can be described thus: Oxygen consumption rate. The format is cell-based, Human. Particulars: 1 μM. The gist of the method:
as §1

Data set [3] relates to PNT2 cells. Briefly: Oxygen consumption rate. The format is cell-based, Human. The conditions noted are these: 1 μM. The gist of the method:
as §1

The test system of data set [4] is C4-2 cells. Briefly: Cell growth curves. The format is cell-based, Human. Particulars: 1 μM. The gist of the method:
(§2)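 Cells were seeded at 1,000 per well in RPMI 1640 with 10% FBS, 25 mM HEPES and 1 mM pyruvate, then grown with 1 μM test compound. Read-out was confluence (% of well surface covered by adherent cells) over time, also taken after 150 h. Eight replicates per condition; mean ± S.E.M.; unpaired two-tailed t-test.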

The subject of data set [5] is C4-2B cells. Briefly: Cell growth curves. It counts as cell-based, Human. Particulars: 1 μM. The gist of the method:
as §2

Data set [6] relates to C4-2B cells. Briefly: Cell viability and cell count. It counts as cell-based, Human. Particulars: 1 μM, 48 hours. In a few lines: (§3)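 150,000 cells per well were grown overnight, then given 1 μM test compound (ethanolic stock diluted in medium) or ethanol control for 48 h. Cells were trypsinized, pelleted (400 x g, 5 min), resuspended in PBS, stained with acridine orange/DAPI, and read for viability and count. n = 4 treated, 10 control; mean ± S.E.M.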

A further data set concerns cancer cell. The conditions noted are these: Annexin V flow cytometry; cited from earlier work.
Data set [7] relates to PNT2 cells. The data set can be described thus: Cell growth curves. The format is cell-based, Human. Particulars: 1 μM.
Data set [8] concerns C4-2 cells. Briefly: Cell viability and cell count. It counts as cell-based, Human. The conditions noted are these: 1 μM, 48 hours. The gist of the method: as §3
Data set [9] concerns PNT2 cells. Briefly: Cell viability and cell count. The format is cell-based, Human. Particulars: 1 μM, 48 hours. In a few lines:
as §3

For data set [10] the following is noted: cited from earlier work; for neurotoxicity / crossing of the blood-brain barrier: rats and mice; for detection in brain as metabolite of 1 and 2: rat model of Parkinson's disease.
The test system of data set [11] is A-549 lung, HCT-8 intestinal, RPMI-7951 skin, TE671 brain, and KB cervical cancer cells. Particulars: range over all cell types; cited from earlier work.

Like-named read-outs stand apart in the source and are kept apart here.

In the case of `COc1cc2c(cc1OC)[C@@H]1C(=O)c3ccc4c(c3O[C@@H]1CO2)C[C@H](C(C)CO)O4` (mixture of isomers) [compound 5, (6aS,12aS,5′R,6′R)- and (6aS,12aS,5′R,6′S)-6′,7′-Dihydroamorphigenin], the oxygen consumption rate result with C4-2 cells [1], in the data set with C4-2B cells [2] and in the data set with PNT2 cells [3] was “powerful effect” in each case. The “proliferation (cell growth)” value in the data set on C4-2 cells [4] was “particularly affected”; in the data set on C4-2B cells [5] it was “responded”. Also, the cell count result in the data set with C4-2B cells [6] is listed as “marginal effects”.

For `Cc1nc(-c2nc(-c3ccc(OC(F)(F)F)cc3)no2)nn1Cc1cccc(N2CCC(S(C)(=O)=O)CC2)c1` [IACS-01079], in the data set on cancer cell, the “effect on cancer cell proliferation and viability” value was “inhibit both cancer cell proliferation and viability”.

On to `C=C(C)[C@H]1Cc2c(ccc3c2O[C@@H]2COc4cc(OC)c(OC)cc4[C@@H]2C3=O)O1` [compound 1, rotenone], for which the “proliferation (cell growth)” value is “did not proliferate” with C4-2 cells [4]; “did not proliferate” with C4-2B cells [5]; “retained their ability to proliferate, albeit at a substantially reduced rate” in the data set with PNT2 cells [7]. Further, the cell count entry with C4-2 cells [8], in the data set on C4-2B cells [6] and with PNT2 cells [9] was “affected cell counts” in each case. In addition, in [10] (3 mg kg^-1 day^-1), the neurotoxicity result is recorded as “cause neuronal damage”. For the same compound, in data set [10], the “crossing of the blood-brain barrier” value was “cross the blood-brain barrier”.

In the case of `COc1cc2c(cc1OC)[C@@H]1C(=O)c3ccc4c(c3O[C@@H]1CO2)C=CC(C)(C)O4` [compound 2, deguelin], the neurotoxicity result in data set [10] (6 mg kg^-1 day^-1) is “cause neuronal damage”. Further, the “crossing of the blood-brain barrier” value in [10] was “cross the blood-brain barrier”.

In the case of `COc1cc2c(cc1OC)[C@@H]1C(=O)c3ccc4c(c3O[C@@H]1CO2)C[C@H](C(C)(C)O)O4` [compound 4, (6aS,12aS,5′R)-Dalpanol], in [11], the “ED50 (half-maximal effective concentration), cytotoxicity” value is 0.48 to 4.83 µg/mL.

As for `C=C(C)[C@H]1Cc2c(ccc3c2O[C@@H]2COc4cc(OC)c(OC)cc4[C@]2(O)C3=O)O1` [compound 7, (6aR,12aR,5′R)-Rotenolone], in data set [10], the “detection in brain as metabolite of 1 and 2” value is listed as “detected in the brains of treated animals”; the “crossing of the blood-brain barrier” value is “cross the BBB”.

Take `COc1cc2c(cc1OC)[C@]1(O)C(=O)c3ccc4c(c3O[C@@H]1CO2)C=CC(C)(C)O4` [compound 8, tephrosin]: in data set [10], the “detection in brain as metabolite of 1 and 2” value is “detected in the brains of treated animals”; the “crossing of the blood-brain barrier” value was “cross the BBB”.

Values taken from publication PMC7611836 (Journal of natural products, 2020).
